# Results: ChEMBL document CHEMBL1148736, “N-Acylthiadiazolines, a new class of liver X receptor agonists with selectivity for LXRbeta” (J Med Chem, 2007)
# The source made the active and inactive calls. The calls are words filed in the database; no cut-off is given here.
# Columns and labels:
# Liver [1] = assay: Effect on ABCA1 gene expression in C57BL/6 mouse liver; format: functional, tissue-based
# In short: (§1)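 Male C57BL/6 mice, 10 weeks old, chow-fed, gavaged daily with vehicle or compound (20–200 mpk) for 3 days. Fasted overnight before the last dose; killed 3 h later. Tissue RNA analysed by TaqMan qRT-PCR.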
# [2] = AUC in C57BL/6 mouse at 5 mg/kg, iv; format: ADME, organism-based; design: dose 5 mg/kg, route intravenous; settings: plasma
# In short: (§2)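 Mouse PK study, IV and PO; compound formulated at 2.5 mg/mL in PEG300/Tween 80 (4:1). IV dose 5 mpk (AUC, Cmax, clearance, Vss); oral dose 20 mpk (AUC, Cmax, bioavailability, t1/2).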
# [3] = AUC in C57BL/6 mouse at 20 mg/kg, po; format: ADME, organism-based; design: dose 20 mg/kg, route oral; settings: plasma; in short: as §2
# [4] = biological target: T1, Oxysterols receptor LXR-alpha (Homo sapiens, UniProt Q13133); assay: Agonist activity at GAL-linked human LXRalpha expressed in THP1 cells assessed as stimulation of coactivator recruitment by FRET assay; format: functional
# T1 sequence (Q13133 whole entry): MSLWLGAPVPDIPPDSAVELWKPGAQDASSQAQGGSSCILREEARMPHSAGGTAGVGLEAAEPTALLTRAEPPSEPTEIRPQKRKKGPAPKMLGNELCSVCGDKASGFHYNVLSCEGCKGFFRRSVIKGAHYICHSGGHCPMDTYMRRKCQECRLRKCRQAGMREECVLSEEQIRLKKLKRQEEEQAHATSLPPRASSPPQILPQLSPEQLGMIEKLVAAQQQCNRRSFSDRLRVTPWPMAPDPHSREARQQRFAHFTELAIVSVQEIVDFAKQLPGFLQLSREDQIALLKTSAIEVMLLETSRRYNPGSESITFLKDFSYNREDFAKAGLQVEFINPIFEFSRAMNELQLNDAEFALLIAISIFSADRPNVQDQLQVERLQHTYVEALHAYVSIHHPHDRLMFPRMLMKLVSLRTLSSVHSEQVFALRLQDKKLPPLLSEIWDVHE
# In short: (§3)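 Cell-free TR-FRET coactivator recruitment: 20 nM His-tagged hLXRα or hLXRβ, 300 nM biotinylated SRC-1 peptide, Eu-anti-His antibody, APC-streptavidin. 12-point curves from 20 µM; 1 h at 37 °C. Duplicate. %E = maximal coactivator recruitment relative to reference dual agonist in same experiment.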
# [5] = biological target: T2, Oxysterols receptor LXR-alpha (Homo sapiens) (UniProt Q13133); assay: Agonist activity at GAL-linked human LXRalpha expressed in THP1 cells assessed as stimulation of co-activator recruitment by FRET assay relative to GW-3965; format: functional; in short: as §3
# T2 sequence (whole entry): T1 sequence (Q13133 whole entry)
# [6] = biological target: T3, Oxysterols receptor LXR-beta (Homo sapiens, UniProt P55055); assay: Agonist activity at GAL-linked human LXRbeta expressed in THP1 cells assessed as stimulation of co-activator recruitment by FRET assay; format: functional; in short: as §3
# T3 sequence (P55055 whole entry): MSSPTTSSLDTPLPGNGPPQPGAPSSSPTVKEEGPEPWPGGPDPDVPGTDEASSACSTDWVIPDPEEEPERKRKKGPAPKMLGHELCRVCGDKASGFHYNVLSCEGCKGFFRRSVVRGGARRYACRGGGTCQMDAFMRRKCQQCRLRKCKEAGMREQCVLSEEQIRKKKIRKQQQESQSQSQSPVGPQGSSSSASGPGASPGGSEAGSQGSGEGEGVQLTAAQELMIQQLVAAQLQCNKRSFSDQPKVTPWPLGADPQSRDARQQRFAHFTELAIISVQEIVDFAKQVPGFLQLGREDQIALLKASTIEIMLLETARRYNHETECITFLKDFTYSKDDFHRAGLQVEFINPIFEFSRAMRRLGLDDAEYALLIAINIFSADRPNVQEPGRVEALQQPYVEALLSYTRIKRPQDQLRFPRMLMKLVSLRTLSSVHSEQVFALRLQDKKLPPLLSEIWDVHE
# [7] = biological target: T4, Oxysterols receptor LXR-beta (Homo sapiens) (UniProt P55055); assay: Agonist activity at GAL-linked human LXRbeta expressed in THP1 cells assessed as stimulation of co-activator recruitment by FRET assay relative to GW-3965; format: functional; in short: as §3
# T4 sequence (whole entry): T3 sequence (P55055 whole entry)
# THP-1 [8] = assay: Increase in ABCA1 gene expression in THP1 cells at 1 uM relative to GW-3965; format: functional, Homo sapiens
# In short: (§4)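 THP-1 cells differentiated with 40 ng/mL PMA for 1 day, then switched to RPMI with 2% lipoprotein-deficient FBS. Compound added 6 h later at 1 or 10 µM in DMSO, incubated 24 h. ABCA1 mRNA by one-step TaqMan qRT-PCR, triplicate, multiplexed with 36B4; fold induction vs DMSO, expressed relative to reference dual agonist.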
# THP-1 [9] = assay: Increase in ABCA1 gene expression in THP1 cells at 10 uM relative to GW-3965; format: functional, Homo sapiens; in short: as §4
# Liver [10] = assay: Effect on SREBP1c gene expression in C57BL/6 mouse liver; format: functional, tissue-based; in short: as §1
# [11] = Cmax in C57BL/6 mouse at 5 mg/kg, iv; format: ADME, organism-based; design: dose 5 mg/kg, route intravenous; settings: in vivo; in short: as §2
# [12] = Clearance in C57BL/6 mouse at 5 mg/kg, iv; format: ADME, organism-based; design: dose 5 mg/kg, route intravenous; settings: in vivo; in short: as §2
# [13] = Volume of distribution at steady state in C57BL/6 mouse at 5 mg/kg, iv; format: ADME, organism-based; design: dose 5 mg/kg, route intravenous; settings: in vivo, read-out: Vss; in short: as §2
# [14] = Cmax in C57BL/6 mouse at 20 mg/kg, po; format: ADME, organism-based; design: dose 20 mg/kg, route oral; settings: in vivo; in short: as §2
# [15] = Bioavailability in C57BL/6 mouse at 20 mg/kg, po; format: ADME, organism-based; settings: in vivo; in short: as §2
# [16] = Half life in C57BL/6 mouse at 20 mg/kg, po; format: ADME, organism-based; design: dose 20 mg/kg, route oral; settings: in vivo; in short: as §2
smiles,measurement,setting,value
COc1cccc(C2SC(c3ccc(F)cc3)=NN2C(=O)c2c(F)cc(F)cc2F)c1OC (stereo unspecified),Activity,Liver [1],inactive
same,AUC,[2],35700 ng·h/mL
same,AUC,[3],16800 ng·h/mL
same,EC50,[4],1400 nM
same,Efficacy,[5],62%
same,EC50,[6],76 nM
same,Efficacy,[7],98%
same,Activity,THP-1 [8],42%
same,Activity,THP-1 [9],53%
same,Activity,Liver [10],inactive
same,Cmax,[11],70.9 µM
same,clearance,[12],2.26 mL/min/kg
same,Vd,[13],0.44 L/kg
same,Cmax,[14],6.9 µM
same,bioavailability,[15],11%
same,half-life,[16],270 min
